We go through six compounds from paper PMC3457684 (Science translational medicine, 2012).

Data set [1] deals with intracellular L. donovani (LV9) amastigotes in peritoneal mouse macrophages. In words: In macrophage drug sensitivity assay. Type of data set: cell-based, Leishmania donovani. As to conditions: strain LV9, peritoneal mouse macrophages, 72h.
The subject of data set [2] is L. donovani (strain LdBOB) promastigotes. As to the kind of experiment: In vitro drug sensitivity assay, promastigotes. Type of data set: cell-based, Leishmania donovani. To be noted: for EC50: Leishmania donovani, 72 h, read-out: L. donovani EC50, Promastigote. In outline: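 Clonal LdBOB promastigotes were grown at 26 °C in stage-specific medium. Triplicate cultures were seeded at 1 × 10⁵ parasites ml⁻¹ with test compound for 72 h, then given 50 μM resazurin, and fluorescence (ex 528, em 590 nm) was read after 4 h. For isobolograms, mid-log promastigotes received the two metabolites in fixed combinations relative to their respective EC50s. The EC50 of each combination was determined at 72 h (triplicate, mean ± SD) and plotted.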

The test system of a further data set is L. donovani strain LV9. In words: In vivo drug sensitivity, mouse model of visceral leishmaniasis. Set-up: species or system BALB/c mice. To be noted: oral, once daily for 5 days.
The test system of data set [3] is L. donovani (strain LdBOB) axenic amastigotes. In words: In vitro drug sensitivity assay, axenic amastigotes. It is filed as cell-based. As to conditions: Leishmania donovani. In outline:
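Clonal LdBOB axenic amastigotes were grown at 37 °C in 5% CO₂ in stage-specific medium and cycled between stages after at most 7 passages. Triplicate cultures were seeded at 1 × 10⁵ parasites ml⁻¹ with test compound for 72 h. Resazurin (50 μM) was added, and fluorescence (ex 528, em 590 nm) was read 4 h later. At least three experiments were run; results are weighted mean plus weighted standard deviation.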

In data set [4] the test system is L. donovani (strain LdBOB) axenic amastigotes overexpressing L. major nitroreductase. In words: Drug susceptibility of axenic amastigotes overexpressing L. major nitroreductase. Type of data set: cell-based, Leishmania donovani. To be noted: for shift in sensitivity, nitroreductase overexpressing vs wildtype: axenic amastigotes; for EC50: read-out: EC50, axenic amastigotes overexpressing nitroreductase.

Data set [5] in a line: Plasma protein binding by equilibrium dialysis. As to conditions: mouse. Type of data set: in vitro ADME.
Data set [6] in a line: Fexinidazole exposure in mice after acute oral dosing. It is filed as in vivo, BALB/c mice. As to conditions: single oral dose of fexinidazole 200 mg kg^−1, mouse blood.
The test system of data set [7] is L. donovani (strain LdBOB) axenic amastigotes. As to the kind of experiment: Cytocidal effect on axenic amastigotes. Type of data set: cell-based, Leishmania donovani. To be noted: drug at 10 times its EC50 (sulfone 36 μM), wash-out and sub-culture without drug. In outline:
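Early-log LdBOB axenic amastigotes (~1 × 10⁶ ml⁻¹), grown at 37 °C in 5% CO₂, were exposed to test compound at 36 μM. At intervals, cell density was counted, and samples were removed, washed and resuspended in fresh drug-free medium. Viability of washed parasites was followed for up to 72 h after drug removal to find the point of irreversible toxicity.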

A further data set relates to L. donovani. To be noted: similar in vivo studies; cited from earlier work.
[8] abbreviates: 72 h, read-out: L. donovani EC50, Axenic amastigote.
[9] abbreviates: read-out: EC50, wildtype axenic amastigotes.

Where “and” joins values, the source holds several entries; their conditions need not be identical. Equal entries are not always repeated. Where two headings read alike, the source gives them in different places.

As for `CSc1ccc(OCc2ncc([N+](=O)[O-])n2C)cc1` [Fexinidazole, fexinidazole], the “L. donovani EC50, Amastigote (in macrophages)” value in data set [1] was “inactive”. Further, the EC50 is 5.6 ± 0.2 µM in data set [2] and 2.8 ± 0.1 µM in [3] (setting [8]). Moreover, the tolerability in mice entry with L. donovani strain LV9 (up to 200 mg kg^−1) is “well tolerated”. The ED50 in the data set with L. donovani strain LV9 (liver parasite burden day 14) was ~12 mg/kg and 11.9 ± 2.3 mg/kg. Further, in data set [4], the “shift in sensitivity, nitroreductase overexpressing vs wildtype” value was found to be 19 fold. This compound displayed a fraction unbound in data set [5] of 0.15.
For the compound `Cn1c([N+](=O)[O-])cnc1COc1ccc(S(C)(=O)=O)cc1` [Fexinidazole sulfone, fexinidazole sulfone], the 50% effective concentration (EC50) turned out to be 4.8 ± 0.1 µM in data set [2], 1.6 ± 0.1 µM in [3] (setting [8]), 4.4 ± 0.1 µM in data set [3] (setting [9]) and 0.23 ± 0.1 µM in data set [4]. In addition, the “time blood concentration stays above EC99” value in data set [6] is given as “more than 24 h”. For the same compound, the “shift in sensitivity, nitroreductase overexpressing vs wildtype” value in [4] was determined as 19 fold. The “exposure time after which no viable parasites could be recovered” value in data set [7] was found to be 30 h. In data set [5], this compound yielded a fraction unbound of 0.73.
As to `Cn1c([N+](=O)[O-])cnc1COc1ccc([S+](C)[O-])cc1` (stereo not drawn) [Fexinidazole sulfoxide, fexinidazole sulfoxide], the EC50 was 3.1 ± 0.1 µM in data set [2] and 4.5 ± 0.3 µM in data set [3] (setting [8]). Also, the “interaction in combination (isobologram)” value in [2] (fexinidazole sulfoxide plus sulfone, LdBOB promastigotes, 72h) is reported as “additive”. Also, in [6], the “time blood concentration stays above EC99” value was 8 h. In data set [7], the “exposure time after which no viable parasites could be recovered” value is 30 h. The same compound showed a fraction unbound in [5] of 0.86.
Turning to `CCCCCCCCCCCCCCCCOP(=O)([O-])OCC[N+](C)(C)C` [Miltefosine, miltefosine], the EC50 in data set [2] was 6.1 ± 0.3 µM. In data set [3] (setting [8]), the EC50 worked out at 4.4 ± 0.2 µM. In addition, in [4], the “shift in sensitivity, nitroreductase overexpressing vs wildtype” value was “no concomitant shift” and the EC50 worked out at 4.9 ± 0.2 µM. Moreover, in the data set on L. donovani, the median effective dose (ED50) is 4 mg/kg and the ED90 is 27 mg/kg. Also, the unbound share (fraction unbound) in [5] was found to be 0.002.
As to `O.O.O.O.O.O.O.O.O.O=C([O-])[C@@H]1[O][Sb](=[O])([O][Sb]2(=[O])[O][C@H]([C@H](O)CO)[C@H](O)[C@H](C(=O)[O-])[O]2)[O][C@H]([C@H](O)CO)[C@@H]1O.[Na+].[Na+].[Na+]` (stereo partly drawn) [Pentostam], in the data set on L. donovani, the median effective dose (ED50) is 20 mg/kg and the ED90 was 57 mg/kg.
As for `CC1CS(=O)(=O)CCN1/N=C/c1ccc([N+](=O)[O-])o1` (stereo not drawn) [nifurtimox], in [3] (setting [9]), the EC50 is 5.6 ± 0.2 µM. For the same compound, in data set [4], the “shift in sensitivity, nitroreductase overexpressing vs wildtype” value turned out to be 27 fold and the concentration for a half-maximal effect (EC50) worked out at 0.2 ± 0.1 µM.

Broadly, the EC50 is the midpoint of the concentration-response curve. A word on the ED50: it is the dose that gives a 50% effect, or the effect in half of the subjects. The term fraction unbound denotes free concentration divided by total concentration. Low readings indicate extensive binding, high ones weak binding.
